Results from publication PMC6397583 (Proceedings of the National Academy of Sciences of the …, 2019).

Tested on: E. coli MC1000
Assay: Transmission electron microscopy of peptide-treated bacteria
Assay type: cell-based, Escherichia coli
Conditions: 6 × 10^8 cfu E. coli MC1000, 200 µg/mL peptide, 2 h
Method in brief: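 Bacteria (6 × 10^8 cfu) were exposed to each test peptide (α-defensin or its fragments) at 200 µg/mL for 2 h. They were then fixed and cut into 30-nm sections. Cell envelope and membrane phenotypes were examined by transmission electron microscopy.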

With CATRESLSGVCEISGRLY [HD-5_10–27] the “phenotype of peptide-treated bacteria (TEM)” value was “only minor damage in some bacteria while the majority remained unaffected”.
For LYRLCCR [HD-5_26–32], the “phenotype of peptide-treated bacteria (TEM)” value was “small vesicular structures inside the bacteria”.
